The source made the active and inactive calls. The calls are words filed in the database; no cut-off is given here.
What was measured:
Type in all cases: cell-based
[1] = molecular target: Cystic fibrosis transmembrane conductance regulator (Homo sapiens, UniProt P13569, N1303K); assay: (§1) Potentiation of CFTR N1303K mutant (unknown origin) expressed in rat FRT cells assessed as increase in VX-770-stimulated chloride current in presence of forskolin by short circuit method
Method in brief: (§2)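 FRT cells stably expressing the mutant CFTR, corrected with 3 μM VX-661 for 18–24 hours, then grown on permeable supports. Short-circuit current at 37 °C in HCO3-buffered solutions with a chloride gradient. Basolateral membrane permeabilized with 250 μg/ml amphotericin B. Additions: 20 μM forskolin, 5 μM VX-770, test compound at a range of concentrations, then 10 μM CFTRinh-172. Concentration dependence n=3, mean ± S.E.M.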

[2] = tested on: Cystic fibrosis transmembrane conductance regulator (Homo sapiens), P13569 [N1303K]; assay: as §1; method in brief: as §2
[3] = tested on: Cystic fibrosis transmembrane conductance regulator (Homo sapiens), P13569 [R347P]; assay: Potentiation of CFTR R347P mutant (unknown origin) expressed in rat FRT cells assessed as effect on VX-770-stimulated chloride current in presence of forskolin by short circuit method
Method in brief: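 R347P-CFTR FRT cells, corrected with 3 μM VX-661 for 18–24 h. Short-circuit current at 37 °C in HCO3-buffered solutions with a chloride gradient. Basolateral membrane permeabilized with 250 μg/ml amphotericin B. Sequential additions: 20 μM forskolin, 5 μM VX-770, 20 μM test compound, then 10 μM CFTRinh-172.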

[4] = Potentiation of CFTR I1234del mutant (unknown origin) expressed in rat FRT cells assessed as increase in VX-770-stimulated chloride current in presence of forskolin by short circuit method; details: Homo sapiens; method in brief: as §2
[5] = tested on: Cystic fibrosis transmembrane conductance regulator (Homo sapiens), P13569 [N1303K]; assay: Potentiation of CFTR N1303K mutant (unknown origin) expressed in human 16HBE14o- cells assessed as increase in VX-770-stimulated chloride current in presence of forskolin by short circuit method; details: filed as activator
Method in brief: (§3)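 Gene-edited 16HBE14o- cells grown on permeable supports; short-circuit current at 37 °C with a chloride gradient in Hepes-buffered solutions. Sequential additions: 20 μM forskolin, 5 μM VX-770, 10 μM test compound, then 10 μM CFTRinh-172. Change in current (ΔIsc) reported as mean ± S.E.M., n = 3.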

16HBE14o- = assay: Potentiation of CFTR I1234del mutant (unknown origin) expressed in human 16HBE14o- cells assessed as increase in VX-770-stimulated chloride current in presence of forskolin by short circuit method; details: filed as activator; method in brief: as §3

Sequence of Cystic fibrosis transmembrane conductance regulator (P13569 whole entry N1303K): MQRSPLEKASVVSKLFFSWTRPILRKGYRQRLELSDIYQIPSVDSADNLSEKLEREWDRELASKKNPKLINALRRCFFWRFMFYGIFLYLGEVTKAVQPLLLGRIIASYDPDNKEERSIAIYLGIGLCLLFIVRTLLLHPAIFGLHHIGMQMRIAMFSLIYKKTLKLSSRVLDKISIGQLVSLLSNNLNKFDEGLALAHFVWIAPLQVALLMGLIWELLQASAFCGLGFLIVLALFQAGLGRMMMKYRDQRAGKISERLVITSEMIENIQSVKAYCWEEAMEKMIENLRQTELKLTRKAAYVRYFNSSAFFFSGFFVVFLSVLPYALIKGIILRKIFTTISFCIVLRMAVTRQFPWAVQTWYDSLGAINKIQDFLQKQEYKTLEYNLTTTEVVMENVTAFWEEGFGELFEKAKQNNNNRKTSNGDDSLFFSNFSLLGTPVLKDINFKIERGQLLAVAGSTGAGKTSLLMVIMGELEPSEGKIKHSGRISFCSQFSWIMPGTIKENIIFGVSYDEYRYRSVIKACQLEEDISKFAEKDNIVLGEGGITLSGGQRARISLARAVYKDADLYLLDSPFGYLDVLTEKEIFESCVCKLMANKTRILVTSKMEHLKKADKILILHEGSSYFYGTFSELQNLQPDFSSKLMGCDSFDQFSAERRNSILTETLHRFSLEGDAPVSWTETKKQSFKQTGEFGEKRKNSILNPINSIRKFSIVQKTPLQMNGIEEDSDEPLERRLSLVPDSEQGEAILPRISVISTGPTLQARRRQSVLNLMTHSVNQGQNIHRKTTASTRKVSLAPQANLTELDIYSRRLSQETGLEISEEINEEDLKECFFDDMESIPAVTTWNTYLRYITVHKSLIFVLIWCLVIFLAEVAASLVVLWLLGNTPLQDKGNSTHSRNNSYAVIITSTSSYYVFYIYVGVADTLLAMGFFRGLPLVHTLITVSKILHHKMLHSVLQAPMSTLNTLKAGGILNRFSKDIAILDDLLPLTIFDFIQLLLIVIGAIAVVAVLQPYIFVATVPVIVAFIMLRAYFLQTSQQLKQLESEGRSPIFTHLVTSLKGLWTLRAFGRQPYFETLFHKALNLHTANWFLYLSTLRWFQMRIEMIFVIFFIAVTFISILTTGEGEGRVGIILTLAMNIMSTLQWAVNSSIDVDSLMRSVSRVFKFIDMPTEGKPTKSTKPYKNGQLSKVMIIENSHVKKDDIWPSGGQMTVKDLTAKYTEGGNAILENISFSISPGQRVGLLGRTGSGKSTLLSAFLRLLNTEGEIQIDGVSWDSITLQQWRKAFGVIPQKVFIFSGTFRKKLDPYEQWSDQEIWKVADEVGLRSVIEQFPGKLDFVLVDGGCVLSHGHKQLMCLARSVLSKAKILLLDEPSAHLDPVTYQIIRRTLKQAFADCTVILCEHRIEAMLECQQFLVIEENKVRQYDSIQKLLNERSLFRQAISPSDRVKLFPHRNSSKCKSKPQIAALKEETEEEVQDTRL
Sequence of Cystic fibrosis transmembrane conductance regulator (Homo sapiens), P13569 [N1303K] (P13569 whole entry N1303K): as above
Sequence of Cystic fibrosis transmembrane conductance regulator (Homo sapiens), P13569 [R347P] (P13569 whole entry R347P): as the sequence (P13569 whole entry N1303K) above, with R347P, K1303N counted along it

EC50 [1] | SMILES | further results
1.8 µM | COc1ccc2[nH]c3c(c2c1)CCNC31CCN(Cc2ccc(Cl)cc2Cl)CC1 | 
 | COc1ccc2[nH]c3c(c2c1)CCNC31CCN(Cc2ccc(F)cc2F)C1 (configuration not stated) | Activity [2]: inactive
2 µM | COc1ccc2[nH]c3c(c2c1)CCNC31CCN(Cc2ccc(F)cc2F)CC1 | 
2.2 µM | COc1ccc2[nH]c3c(c2c1)CCNC31CCN(Cc2ccccc2Cl)CC1 | 
11.1 µM | COc1ccc2[nH]c3c(c2c1)CCNC31CCN(Cc2cc(F)ccc2F)CC1 | 
 | COc1ccc2[nH]c3c(c2c1)CCNC31CCN(Cc2cc(F)c(F)cc2F)CC1 | Activity [3]: inactive; EC50 [4]: 0.7 µM; Activity [5]: Active; Activity (16HBE14o-): Active
 | COc1ccc2c(c1)c1c(n2C)C2(CCN(Cc3ccc(F)cc3F)CC2)NCC1 | Activity [2]: inactive
20 µM | COc1ccc2[nH]c3c(c2c1)CCNC31CCCN(Cc2ccc(F)cc2F)CC1 (configuration not stated) | 
16.4 µM | COc1ccc2[nH]c3c(c2c1)CCNC31CCN(Cc2ccco2)CC1 | 
1.8 µM | COc1ccc2[nH]c3c(c2c1)CCNC31CCN(Cc2ccc(Br)c(F)c2)CC1 | 
12.6 µM | COc1ccc2[nH]c3c(c2c1)CCNC31CCN(Cc2ccccc2)CC1 | 
7.1 µM | COc1ccc2[nH]c3c(c2c1)CCNC31CCN(Cc2cc(Cl)ccc2[N+](=O)[O-])CC1 | 
13.6 µM | COc1ccc2[nH]c3c(c2c1)CCNC31CCN(Cc2cccc(F)c2F)CC1 | 
17 µM | COc1ccc2[nH]c3c(c2c1)CCNC31CCN(Cc2cccnc2)CC1 | 
 | COc1ccc2[nH]cc(CCNC3CCN(Cc4ccccc4)CC3)c2c1 | Activity [2]: inactive
8.2 µM | Fc1ccc(CN2CCC3(CC2)NCCc2c3[nH]c3ccccc23)c(F)c1 | 
 | COc1ccc2[nH]c3c(c2c1)CCN[C@@]31CCN2Cc3ccccc3C[C@H]2C1 (racemic) | Activity [2]: inactive
 | COc1ccc2[nH]c3c(c2c1)CCNC31CCNCC1 | Activity [2]: inactive
11 µM | COc1ccc2[nH]c3c(c2c1)CCNC31CCN(Cc2ccc(F)c(F)c2)CC1 | 
4.5 µM | COc1ccc2[nH]c3c(c2c1)CCNC31CCN(Cc2c(F)ccc(Cl)c2F)CC1 | 
11.1 µM | COc1ccc2[nH]c3c(c2c1)CCNC31CCN(Cc2cc(F)cc(F)c2)CC1 | 
 | COc1ccc2[nH]c3c(c2c1)CCNC31CCN(Cc2ccc(C(C)(C)C)cc2)CC1 | Activity [2]: inactive
1.6 µM | COc1ccc2[nH]c3c(c2c1)CCNC31CCN(Cc2ccc(Br)cc2F)CC1 | 
21 µM | Fc1ccc(CN2CCC3(CC2)NCCc2c3[nH]c3ccc(Br)cc23)c(F)c1 | 
5.9 µM | COc1ccc2[nH]c3c(c2c1)CCNC31CCN(Cc2ccc([N+](=O)[O-])cc2F)CC1 | 
 | COc1ccc2[nH]c3c(c2c1)CCNC31CCCN(Cc2ccc(F)cc2F)C1 (configuration not stated) | Activity [2]: inactive
11.5 µM | COc1ccc2[nH]c3c(c2c1)CCNC31CCN(Cc2ccccn2)CC1 | 
2.5 µM | COc1ccc2[nH]c3c(c2c1)CCNC31CCN(Cc2cc(F)cc(Cl)c2)CC1 | 
20 µM | COc1ccc2[nH]c3c(c2c1)CCNC31CCN(C(C)c2ccccc2)CC1 (configuration not stated) | 

From ChEMBL document CHEMBL4732073, “1-BENZYLSPIRO[PIPERIDINE-4,1'-PYRIDO[3,4-b]indole] 'co-potentiators' for minimal function CFTR mutants” (Eur J Med Chem, 2021)
